From ChEMBL document CHEMBL1131261, “Synthesis and antitumor activity of ring A- and F-modified hexacyclic camptothecin analogues” (J Med Chem, 1998)
Converted amounts (≈) assume the structure as drawn.

How the values were obtained:
QG-56 = test: In vitro antitumor activity against QG-56 (human lung cancer) cells.; assay type: functional, cell-based
Method in brief: (§1)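 MTT assay of cell growth after 3 days of incubation. IC50 is the dose that inhibits growth of 50% of the cultivated cells, given in ng/mL.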

[1] = molecular target: T1, DNA topoisomerase 1 (Homo sapiens) (UniProt P11387); test: Inhibition of topoisomerase-1 compared to SN-38.
T1 sequence (whole entry): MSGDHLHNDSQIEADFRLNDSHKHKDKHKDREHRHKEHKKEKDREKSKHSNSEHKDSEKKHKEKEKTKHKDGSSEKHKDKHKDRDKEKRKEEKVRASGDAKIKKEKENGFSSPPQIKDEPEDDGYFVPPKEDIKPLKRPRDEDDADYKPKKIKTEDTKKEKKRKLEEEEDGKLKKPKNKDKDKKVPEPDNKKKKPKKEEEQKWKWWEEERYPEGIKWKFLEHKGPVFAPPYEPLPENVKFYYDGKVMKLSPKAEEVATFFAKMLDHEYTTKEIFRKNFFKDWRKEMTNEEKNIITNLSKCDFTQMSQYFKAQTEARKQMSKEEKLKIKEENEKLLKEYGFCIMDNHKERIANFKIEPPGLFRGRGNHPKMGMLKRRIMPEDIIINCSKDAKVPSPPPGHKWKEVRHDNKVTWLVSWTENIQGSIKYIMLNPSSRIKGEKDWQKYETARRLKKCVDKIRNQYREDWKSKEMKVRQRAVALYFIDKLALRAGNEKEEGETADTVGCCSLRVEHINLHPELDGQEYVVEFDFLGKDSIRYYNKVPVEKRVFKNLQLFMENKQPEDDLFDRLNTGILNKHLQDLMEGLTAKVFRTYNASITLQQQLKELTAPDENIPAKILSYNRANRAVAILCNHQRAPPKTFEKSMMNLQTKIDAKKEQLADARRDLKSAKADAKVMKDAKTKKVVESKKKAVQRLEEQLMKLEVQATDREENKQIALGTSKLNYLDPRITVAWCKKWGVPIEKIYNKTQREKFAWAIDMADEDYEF
Method in brief: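 DNA relaxation assay with topoisomerase I. IC50 is the concentration that inhibits 50% of the conversion of supercoiled DNA to its relaxed form. Values are given as the ratio of the test IC50 to the IC50 of SN-38.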

P388 = test: In vitro antitumor activity against P388 (murine leukemia) cells.; assay type: functional, cell-based; conditions: Mus musculus
HOC-21 cell line = test: In vitro antitumor activity against HOC-21 (human ovarian cancer) cells.; assay type: functional, cell-based; method in brief: as §1

| SMILES | IC50 (QG-56) | Ratio [1] | IC50 (P388) | IC50 (HOC-21 cell line) |
| --- | --- | --- | --- | --- |
| CC[C@@]1(O)C(=O)OCc2c1cc1n(c2=O)Cc2c-1nc1cc(C)cc3c1c2CCC3 | 10.3 ng/mL (≈ 0.0256 µM) | 3.6 | 5.05 ng/mL (≈ 0.0125 µM) | 101 ng/mL (≈ 0.251 µM) |
| CC[C@@]1(O)C(=O)OCc2c1cc1n(c2=O)Cc2c-1nc1ccc(N)c3c1c2CCC3 | 1.38 ng/mL (≈ 0.00342 µM) | 1.4 |  | 35.9 ng/mL (≈ 0.089 µM) |
| CC[C@@]1(O)C(=O)OCc2c1cc1n(c2=O)Cc2c-1nc1ccc(C#N)c3c1c2CCC3 | 4.21 ng/mL (≈ 0.0102 µM) | 3.9 | 8.14 ng/mL (≈ 0.0197 µM) | 73.5 ng/mL (≈ 0.178 µM) |
| CC[C@@]1(O)C(=O)OCc2c1cc1n(c2=O)Cc2c-1nc1ccc(OC)c3c1c2CCS3 | 3.27 ng/mL (≈ 0.00749 µM) |  | 6.49 ng/mL (≈ 0.0149 µM) | 80.2 ng/mL (≈ 0.184 µM) |
| CC[C@@]1(O)C(=O)OCc2c1cc1n(c2=O)Cc2c-1nc1ccc(OC)c3c1c2CCN3 | 10.6 ng/mL (≈ 0.0253 µM) |  | 10.7 ng/mL (≈ 0.0255 µM) | 106 ng/mL (≈ 0.254 µM) |
| CC[C@@]1(O)C(=O)OCc2c1cc1n(c2=O)Cc2c-1nc1cc(F)c(F)c3c1c2CCC3 | 0.38 ng/mL (≈ 0.000895 µM) | 0.7 | 0.48 ng/mL (≈ 0.00113 µM) | 10.9 ng/mL (≈ 0.0257 µM) |
| CC[C@@]1(O)C(=O)OCc2c1cc1n(c2=O)Cc2c-1nc1cccc3c1c2CCC3 | 1.63 ng/mL (≈ 0.0042 µM) | 4 | 5.23 ng/mL (≈ 0.0135 µM) | 92.9 ng/mL (≈ 0.239 µM) |
| CC[C@@]1(O)C(=O)OCc2c1cc1n(c2=O)Cc2c-1nc1cc(F)c(F)c3c1c2CCC3O (some centres not stated) | 2.62 ng/mL (≈ 0.00595 µM) | 1.2 | 3.17 ng/mL (≈ 0.0072 µM) | 68.9 ng/mL (≈ 0.156 µM) |
| CC[C@@]1(O)C(=O)OCc2c1cc1n(c2=O)Cc2c-1nc1ccc(O)c3c1c2CCS3 | 3.68 ng/mL (≈ 0.00871 µM) | 1.6 | 8.63 ng/mL (≈ 0.0204 µM) | 153 ng/mL (≈ 0.361 µM) |
| CC[C@@]1(O)C(=O)OCc2c1cc1n(c2=O)Cc2c-1nc1cc(F)c(C)c3c1c2CCC3 | 0.17 ng/mL (≈ 0.000404 µM) | 0.51 | 0.22 ng/mL (≈ 0.000523 µM) | 2.06 ng/mL (≈ 0.0049 µM) |
| CC[C@@]1(O)C(=O)OCc2c1cc1n(c2=O)Cc2c-1nc1cc(O)cc3c1c2CCC3 | 4.7 ng/mL (≈ 0.0116 µM) | 0.17 | 0.99 ng/mL (≈ 0.00245 µM) | 20.6 ng/mL (≈ 0.0509 µM) |
| CC[C@@]1(O)C(=O)OCc2c1cc1n(c2=O)Cc2c-1nc1ccc(N)c3c1c2CCO3 | 0.71 ng/mL (≈ 0.00175 µM) | 1.2 | 2.6 ng/mL (≈ 0.00641 µM) | 57.7 ng/mL (≈ 0.142 µM) |
| CCc1c2c(nc3ccc(O)cc13)-c1cc3c(c(=O)n1C2)COC(=O)[C@]3(O)CC [7-ETHYL-10-HYDROXYCAMPTOTHECIN] | 0.9 ng/mL (≈ 0.00229 µM) | 1 | 1.44 ng/mL (≈ 0.00367 µM) | 41.2 ng/mL (≈ 0.105 µM) |
| CC[C@@]1(O)C(=O)OCc2c1cc1n(c2=O)Cc2cc3ccccc3nc2-1 |  | 0.39 |  |  |
| CC[C@@]1(O)C(=O)OCc2c1cc1n(c2=O)Cc2c-1nc1ccc(O)c3c1c2CCC3 |  | 0.47 |  |  |
| CC[C@@]1(O)C(=O)OCc2c1cc1n(c2=O)Cc2c-1nc1ccc(N)c3c1c2CCS3 | 0.4 ng/mL (≈ 0.000949 µM) | 0.9 | 1.08 ng/mL (≈ 0.00256 µM) | 8.37 ng/mL (≈ 0.0199 µM) |
| CC[C@@]1(O)C(=O)OCc2c1cc1n(c2=O)Cc2c-1nc1ccc(OC)c3c1c2CCN3C(C)=O | 29.8 ng/mL (≈ 0.0646 µM) |  | > 62.5 ng/mL | > 500 ng/mL |
| CC[C@@]1(O)C(=O)OCc2c1cc1n(c2=O)Cc2c-1nc1cc(F)cc3c1c2CCC3 | 0.16 ng/mL (≈ 0.000394 µM) | 0.24 | 0.26 ng/mL (≈ 0.00064 µM) | 3.39 ng/mL (≈ 0.00834 µM) |
| CC[C@@]1(O)C(=O)OCc2c1cc1n(c2=O)Cc2c-1nc1cc(N)c(O)c3c1c2CCC3 | 11.6 ng/mL (≈ 0.0277 µM) | 2.6 | > 62.5 ng/mL | > 500 ng/mL |
| CC[C@@]1(O)C(=O)OCc2c1cc1n(c2=O)Cc2c-1nc1cc(OC)cc3c1c2CCC3 | 1.32 ng/mL (≈ 0.00315 µM) | 0.7 | 1.01 ng/mL (≈ 0.00241 µM) | 17.4 ng/mL (≈ 0.0416 µM) |
| CC[C@@]1(O)C(=O)OCc2c1cc1n(c2=O)Cc2c-1nc1cccc3c1c2CCS3 | 1.71 ng/mL (≈ 0.00421 µM) |  | 3.04 ng/mL (≈ 0.00748 µM) | 33 ng/mL (≈ 0.0812 µM) |
| CC[C@@]1(O)C(=O)OCc2c1cc1n(c2=O)Cc2c-1nc1cc(Cl)cc3c1c2CCC3 | 0.53 ng/mL (≈ 0.00125 µM) | 0.23 | 0.73 ng/mL (≈ 0.00173 µM) | 14 ng/mL (≈ 0.0331 µM) |
